This is a sample that favours compounds with a hit; in the whole collection about 2.4% have one here.
Ecoli rRNA inh – inhibits bacterial ribosomal RNA function over humanized ribosomes | E. coli WT GFP vs humanized-ribosome RFP mutants, fluorescence, 24 h; stronger effect = lower value; DMSO median 0, no signal -100 | GFP signal change (wild-type ribosome), % (test concentration not listed) | actives 1.6% (n = 350,000);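 active means significant combined selectivity score with lowered wild-type GFP, culture density cut under 30%, mutant RFP and density less affected; inactive means any of these conditions unmet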
EWS-Fli block – EWS/Fli transcriptional activity inhibition; AID 651661; A673 NR0B1-luciferase reporter, viability-normalised; actives 0.67% (n = 350,000); inhibition, % at 12.6 µM;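 active means mean inhibition of at least 50% after viability correction, with every replicate also passing that limit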;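 further: firefly luciferase signal divided by Alamar Blue viability fluorescence both relative to DMSO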
E-sel inducer – E-selectin induction on HUVECs. P16581. actives 0.37% (n = 260,000). HUVEC E-selectin immunofluorescence imaging; normalized: neutral wells 0, TNF-alpha wells 100. activation, % at 7.58 µM;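 active means mean E-selectin-positive cell signal at least 10% of the positive control, reached in at least 60% of replicates, without over 20% cell loss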
Target sequence (P16581 whole entry, looked up): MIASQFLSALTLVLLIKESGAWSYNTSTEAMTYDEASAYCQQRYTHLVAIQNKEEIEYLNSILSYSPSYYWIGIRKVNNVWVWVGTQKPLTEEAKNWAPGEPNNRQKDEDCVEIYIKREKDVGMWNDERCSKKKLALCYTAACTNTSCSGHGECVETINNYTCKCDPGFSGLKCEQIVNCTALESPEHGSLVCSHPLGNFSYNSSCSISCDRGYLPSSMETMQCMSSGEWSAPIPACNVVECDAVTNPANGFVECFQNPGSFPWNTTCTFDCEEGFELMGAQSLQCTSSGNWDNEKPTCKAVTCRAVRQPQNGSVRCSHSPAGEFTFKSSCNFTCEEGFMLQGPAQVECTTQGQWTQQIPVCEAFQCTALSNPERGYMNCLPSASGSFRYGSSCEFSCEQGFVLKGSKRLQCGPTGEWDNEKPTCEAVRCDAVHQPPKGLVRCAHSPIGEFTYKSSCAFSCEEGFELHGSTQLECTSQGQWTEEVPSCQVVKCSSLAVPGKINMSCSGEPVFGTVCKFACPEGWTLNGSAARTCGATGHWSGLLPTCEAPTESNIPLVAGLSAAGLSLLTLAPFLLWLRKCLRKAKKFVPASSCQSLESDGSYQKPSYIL
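Read-out basis: % PE-positive cells; Test system: HUVEC primary endothelial cells; Technique: immunofluorescence imaging; Dosing: single-point compound dose.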
LGR2 antag – blocks bursicon-induced cAMP signaling via Drosophila LGR2 | AID 720647 | inhibition, % at 9.99 µM | HEK293 LGR2, CRE-luciferase, bursicon-stimulated, 4 h | actives 0.35% (n = 380,000);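 active means drop in luminescence signal, shown as inhibition above about 50% in the replicate tests, limit read from the data, passing the limit was not always enough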;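 further: agonist challenge used bursicon conditioned medium at about half maximal strength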
The depositor's hits bear a star; ? = inconclusive; nt = not tested or not shown.

SMILES	Ecoli rRNA inh	EWS-Fli block	E-sel inducer	LGR2 antag
CCN(CC)c1ccc(/C=N/NC(=O)c2ccoc2C)c(O)c1	-34*	-85	nt	-19
CCC(=O)Nc1ccc2c(c1)C(=O)N(C)C[C@H](OC)[C@H](C)CN(Cc1cncnc1)[C@H](C)CO2	4	-1	0	-2
CC1(C(=O)Nc2ccc3c(c2)OCO3)Cc2c(-c3ccc4c(c3)OCO4)ccnc2O1 (stereo unspecified)	-1	-23	1	-9
O=C(CCCc1ccccc1)c1ccc2c(c1)OCCO2	-30*	86*	nt	101*
C=CCNC(=S)NC(=O)c1csc([N+](=O)[O-])c1	-7	16	-2	14
O=c1[nH]c(=O)n(Cc2ccc(Oc3ccccc3)cc2)cc1Br	-13	25	0	1
Cc1ccc(-c2nnc(COC(=O)c3ccco3)o2)cc1	0	-9	0	-23
COC(=O)[C@@]1(Cc2ccccc2)N=C(c2ccc(OCCCO)cc2)O[C@H]1c1ccccc1CN=[N+]=[N-]	nt	9	nt	nt
O=C(C[C@H]1CC[C@@H]2[C@H](COC[C@@H](O)CN2C(=O)Nc2ccc(Cl)cc2)O1)N1CCCCC1	-43	-33	0	-29
Cc1cccc(S(=O)(=O)N2CCCCN3[C@H](C2)[C@H](c2ccc(-c4ccccc4)cc2)[C@@H]3CO)c1	nt	12	nt	nt
Cc1oc(-c2ccc(Cl)cc2)cc1C(=O)/C(C#N)=C/Nc1ccccc1	-25*	8	nt	2
CN[C@H]1CCc2cc(OC)c(OC)c(OC)c2-c2ccc(OC)c(=O)cc21	nt	57*	0	12
Cc1ccc(C(=O)n2c(N)nc3ccccc32)cc1	3	75*	-1	89*
COc1ccc(NC(=O)Nc2ccc3c(c2)C(=O)N([C@H](C)CO)C[C@H](C)[C@H](CN(C)C(=O)Nc2ccc4c(c2)OCO4)OCCCC[C@@H](C)O3)cc1	5	7	0	-8
CCC(=O)N(CCC(c1ccco1)C(C)C)Cc1ccccc1 (stereo unspecified)	-39*	9	0	1
COc1ccc(S(=O)(=O)Nc2ccc3c(c2)C(=O)N([C@H](C)CO)C[C@H](C)[C@H](CN(C)Cc2ccc4c(c2)OCO4)OCCCC[C@H](C)O3)cc1	6	-1	0	-7
CO[C@H]1CN(C)C(=O)c2cc(NS(C)(=O)=O)ccc2OC[C@H](C)N(C(=O)c2ccc3c(c2)OCO3)C[C@H]1C	2	6	0	-5
Cn1nnnc1Sc1ncnc2scc(-c3ccccc3C(F)(F)F)c12	-18*	5	-1	?
Cc1cccc(CCNS(=O)(=O)c2ccc3c(c2)NC(=O)CS3)c1	-35*	nt	2	-5
CC(=O)C1=C(O)C(=O)N(c2ccc(Br)cc2)C1c1ccc(Br)cc1 (stereo unspecified)	-14	10	1	0
Cc1ccc(S(=O)(=O)N2[C@@H](c3ccccc3F)C(C(=O)O)=CC[C@H]2c2ccc3c(c2)OCO3)cc1	-21*	-6	0	9
Cc1[nH]n(-c2cccc(Cl)c2)c(=O)c1C=NCC(C)C	-21*	-78	0	-47
O=C(Nc1ccc(F)c(Cl)c1)c1cc(C2CCCN(S(=O)(=O)c3ccccc3)C2)on1 (stereo unspecified)	-5	24	0	4
N=c1c2c3c(sc2ncn1Nc1ccccc1)CCC3	-17*	-2	0	-5
C[C@@H]1CN([C@H](C)CO)S(=O)(=O)c2ccc(-c3ccccc3)cc2O[C@H]1CN(C)C(=O)Nc1ccccc1F	-4	-3	0	0
SMILES	Ecoli rRNA inh	EWS-Fli block	E-sel inducer	LGR2 antag
O=C(NCCc1ccccc1)c1ccc2c(c1)OCCCO2	2	89*	0	102*
O=C1c2ccccc2C(c2nnnn2-c2ccc3c(c2)OCCO3)N1CCc1ccc(O)cc1 (stereo unspecified)	-13	-11	0	-43
COc1ccc(/C=C2\CCCCC2=O)cc1	2	-47	4	-16
O=[N+]([O-])c1ccccc1C=NNC(=S)NN=Cc1ccccc1[N+](=O)[O-]	-20*	-7	0	-93
CCNC(=O)Nc1ccc2c(c1)C(=O)N(C)[C@H]1CC[C@H](CC(=O)NC3CCCCC3)O[C@H]1CO2	4	-4	0	7
O=C(CN1C(=O)NC2(CCc3ccccc32)C1=O)Nc1cccc(Cl)c1 (stereo unspecified)	-30*	8	1	11
COCC(=O)N1CCC2(CC1)CN(C(=O)CN1CCOCC1)[C@H](CO)c1c2c2ccc(OC)cc2n1C	2	-12	1	-6
COc1ccccc1S(=O)(=O)N[C@@H]1CC[C@H](CC(=O)N2CCCCC2)O[C@H]1CO	2	10	0	1
Cc1nc(N/N=C/c2ccccn2)sc1C	-51	?	8	102*
CC(C)c1nnc(NC(=O)C2CCN(C(=O)Nc3ccc(Cl)cc3)CC2)s1	-23*	-28	nt	-2
O=C1N=C(N2CCN(c3ccccc3)CC2)S/C1=C\c1ccco1	-9	-27	0	-2
Cc1ccccc1S(=O)(=O)N1CC[C@@H]2[C@@H](CO)N(C)c3ccc(-c4ccc(F)cc4)cc3[C@@H]21	-2	27	0	21
Cc1ccc(NC(=O)O/N=C/c2c(C)nn(C(C)(C)C)c2C)cc1Cl	-9	76*	0	99*
O=C(Cn1ncc2c1-c1ccccc1OC2)N1CCN(Cc2ccccc2)CC1	1	13	1	-1
COC(=O)c1cccc(CSc2nc3ccccc3[nH]2)c1	-10	59*	0	-102
C[C@H](CO)N1C[C@H](C)[C@@H](CN(C)C)OCc2cn(nn2)CCCC1=O	-2	5	0	1
CC(/C=N/NC(=O)c1cc(-c2cccn2C)n[nH]1)=C\c1ccccc1	-40*	-8	1	-7
O=C(C[C@H]1CC[C@@H]2[C@H](COC[C@@H](O)CN2C(=O)c2ccccc2F)O1)NCc1ccc(-c2ccccc2)cc1	-3	nt	0	-17
Cc1noc(C)c1NC(=O)Nc1ccc2c(c1)C(=O)N([C@H](C)CO)C[C@H](C)[C@H](CN(C)S(=O)(=O)c1cn(C)cn1)OCCCC[C@@H](C)O2	3	-5	0	13
Cc1cccc(N/C=C/C(=O)c2cccs2)c1C	nt	nt	nt	70*
CC1CCCC=CC2CC(OC(=O)CN(C)C)CC2C(O)C=CC(=O)O1 (stereo unspecified)	0	63*	1	nt
Cc1cc(C)c(C(=O)/C=C/c2ccc(C(C)C)cc2)c(=O)[nH]1	-14	-3	nt	80*
COc1cccc(NC(=O)C(C)OC(=O)c2n[nH]c3ccccc23)c1 (stereo unspecified)	-27*	-26	nt	-16
COc1ccc(CN(C)C[C@H]2OCCCC[C@H](C)Oc3ccc(NS(=O)(=O)c4ccccc4)cc3C(=O)N([C@@H](C)CO)C[C@@H]2C)cc1	2	8	0	2
O=C(N/N=C/c1ccc(Br)cc1)c1ccccc1-n1cccc1	-41*	27	nt	-18
COc1ccc(OC)c(/C=C2\SC(=S)N(NS(=O)(=O)c3ccccc3)C2=O)c1	-16	19	0	8
COC(=O)c1c(-c2ccc(OC)cc2)sc2cc(OC)c(OC)cc12	-24*	-4	0	-11

Screening results from PubChem.
